Experimental data reported in ChEMBL document CHEMBL2331476, “A novel semisynthetic flavonoid 7-O-galloyltaxifolin upregulates heme oxygenase-1 in RAW264.7 cells via MAPK/Nrf2 pathway” (J Med Chem, 2013).
Active and inactive are the calls of the source. No cut-off for these calls is given here.

Experiments:
[1] = molecular target: T1, Nuclear factor erythroid 2-related factor 2 (Mus musculus) (UniProt Q60795); assay: Activation of Nrf2 in mouse RAW264.7 cells assessed as upregulation of HO1 protein expression at 10 uM after 6 hrs by Western blotting analysis; format: cell-based
T1 sequence (whole entry): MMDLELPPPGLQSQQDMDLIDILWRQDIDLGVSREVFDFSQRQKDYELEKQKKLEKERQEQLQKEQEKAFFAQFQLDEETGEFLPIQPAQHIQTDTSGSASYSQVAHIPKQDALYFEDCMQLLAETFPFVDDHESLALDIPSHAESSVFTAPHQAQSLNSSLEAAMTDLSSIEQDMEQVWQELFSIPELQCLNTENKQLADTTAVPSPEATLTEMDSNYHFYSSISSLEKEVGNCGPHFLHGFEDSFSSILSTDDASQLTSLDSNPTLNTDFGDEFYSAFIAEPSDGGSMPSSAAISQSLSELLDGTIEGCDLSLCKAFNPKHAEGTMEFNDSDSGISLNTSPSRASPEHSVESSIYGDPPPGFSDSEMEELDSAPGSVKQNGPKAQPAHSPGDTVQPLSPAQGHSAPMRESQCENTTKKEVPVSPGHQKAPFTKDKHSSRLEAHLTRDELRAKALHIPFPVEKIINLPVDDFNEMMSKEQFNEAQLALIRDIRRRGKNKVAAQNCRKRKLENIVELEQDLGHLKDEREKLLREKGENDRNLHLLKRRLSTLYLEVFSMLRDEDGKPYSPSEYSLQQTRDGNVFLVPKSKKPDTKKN
Outline: (§1)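 HO-1 protein in whole-cell lysates (20 μg/lane) of serum-starved RAW264.7 cells after 6 h at 10-50 μM or 50 μM for 1-6 h in serum-free medium, 0.1% DMSO control. Chemiluminescent Western blot; HO-1 densitometry normalized to actin, mean of three experiments.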

[2] = molecular target: T1, Nuclear factor erythroid 2-related factor 2 (Mus musculus); assay: Activation of Nrf2 in mouse RAW264.7 cells assessed as upregulation of HO1 protein expression at 50 uM after 6 hrs by Western blotting analysis relative to untreated control; format: cell-based; outline: as §1
[3] = molecular target: T1, Nuclear factor erythroid 2-related factor 2 (Mus musculus); assay: Activation of Nrf2 in mouse RAW264.7 cells assessed as upregulation of HO1 protein expression at 50 uM after 4 hrs by Western blotting analysis relative to untreated control; format: cell-based; outline: as §1
[4] = molecular target: T1, Nuclear factor erythroid 2-related factor 2 (Mus musculus); assay: Activation of Nrf2 in mouse RAW264.7 cells assessed as upregulation of HO1 protein expression at 50 uM after 1 hrs by Western blotting analysis relative to untreated control; format: cell-based; outline: as §1
[5] = molecular target: T1, Nuclear factor erythroid 2-related factor 2 (Mus musculus); assay: Activation of Nrf2 in mouse RAW264.7 cells assessed as induction of Hmox1 mRNA expression at 50 uM after 6 hrs by real-time PCR analysis in presence of SP600125; format: cell-based
Outline: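 Pretreatment 30 min with 0.1% DMSO, 15 μM PD98059, 15 μM SB203580 or 30 μM SP600125, then 50 μM agent for 6 h in serum-free medium. Hmox1 mRNA by TaqMan qPCR normalized to Gapdh, given as percent of agent-induced expression; mean ± SD of three experiments.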

[6] = molecular target: Mitogen-activated protein kinase 8 (Mus musculus) (UniProt Q91Y86); assay: Activation of JNK1 in mouse RAW264.7 cells assessed as phosphorylation at Thr183/Tyr185 at 50 uM after 30 mins by Western blotting analysis; format: cell-based
Chain of Mitogen-activated protein kinase 8 (Mus musculus) (Q91Y86 whole entry): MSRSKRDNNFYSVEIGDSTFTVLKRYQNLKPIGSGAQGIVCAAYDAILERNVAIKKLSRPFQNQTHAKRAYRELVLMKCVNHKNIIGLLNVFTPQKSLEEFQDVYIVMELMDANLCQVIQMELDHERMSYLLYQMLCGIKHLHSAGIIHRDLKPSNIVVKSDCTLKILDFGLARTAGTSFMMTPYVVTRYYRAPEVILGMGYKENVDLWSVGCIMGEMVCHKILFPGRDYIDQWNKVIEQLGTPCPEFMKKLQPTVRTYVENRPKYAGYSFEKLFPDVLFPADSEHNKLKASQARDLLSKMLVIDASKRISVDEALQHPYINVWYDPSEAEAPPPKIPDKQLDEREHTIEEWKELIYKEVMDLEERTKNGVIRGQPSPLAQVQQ
Outline: (§2)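 Serum-starved RAW264.7 cells exposed in serum-free medium for 30 min to 4 h; 5 μM anisomycin for 30 min as positive control. Whole-cell lysates (30 μg/lane) blotted for JNKs dually phosphorylated at Thr183/Tyr185 and total JNKs, chemiluminescent detection.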

[7] = molecular target: T2, MAP kinase p38 (Homo sapiens) (UniProt O15264+Q15759+Q16539+P53778); assay: Activation of p38MAPK in mouse RAW264.7 cells assessed as phosphorylation at Thr180/Tyr182 at 50 uM after 1 hr by Western blotting analysis; format: cell-based
Outline: (§3)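 p38 phosphorylation at Thr180/Tyr182 and total p38 probed in whole-cell lysates (35 μg/lane) of serum-starved RAW264.7 cells treated for 30 min to 4 h in serum-free medium. Positive controls were 5 μM anisomycin or 75 ng/mL EGF for 30 min. Chemiluminescent Western detection.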

[8] = molecular target: Mitogen-activated protein kinase 9/10 (Mus musculus) (UniProt Q9WTU6+Q61831); assay: Activation of JNK2/3 in mouse RAW264.7 cells assessed as phosphorylation at 50 uM after 30 mins to 4 hrs by Western blotting analysis; format: cell-based; conditions: TDE = time-dependent effect; outline: as §2
Chain of Mitogen-activated protein kinase 9/10 (Mus musculus) (Q61831 whole entry, looked up): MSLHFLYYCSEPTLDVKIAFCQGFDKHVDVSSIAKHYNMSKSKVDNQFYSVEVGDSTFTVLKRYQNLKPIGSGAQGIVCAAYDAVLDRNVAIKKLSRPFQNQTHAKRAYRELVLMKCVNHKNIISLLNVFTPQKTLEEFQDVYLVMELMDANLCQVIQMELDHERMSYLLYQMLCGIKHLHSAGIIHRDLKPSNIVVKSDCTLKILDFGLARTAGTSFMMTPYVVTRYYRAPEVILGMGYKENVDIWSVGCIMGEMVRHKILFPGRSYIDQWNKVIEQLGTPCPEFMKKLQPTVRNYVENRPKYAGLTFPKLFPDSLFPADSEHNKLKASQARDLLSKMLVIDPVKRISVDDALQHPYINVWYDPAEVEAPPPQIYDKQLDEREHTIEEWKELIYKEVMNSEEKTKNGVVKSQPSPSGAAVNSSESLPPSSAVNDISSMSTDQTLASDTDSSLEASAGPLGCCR
Chain of Mitogen-activated protein kinase 9/10 (Mus musculus) (Q9WTU6 whole entry, looked up): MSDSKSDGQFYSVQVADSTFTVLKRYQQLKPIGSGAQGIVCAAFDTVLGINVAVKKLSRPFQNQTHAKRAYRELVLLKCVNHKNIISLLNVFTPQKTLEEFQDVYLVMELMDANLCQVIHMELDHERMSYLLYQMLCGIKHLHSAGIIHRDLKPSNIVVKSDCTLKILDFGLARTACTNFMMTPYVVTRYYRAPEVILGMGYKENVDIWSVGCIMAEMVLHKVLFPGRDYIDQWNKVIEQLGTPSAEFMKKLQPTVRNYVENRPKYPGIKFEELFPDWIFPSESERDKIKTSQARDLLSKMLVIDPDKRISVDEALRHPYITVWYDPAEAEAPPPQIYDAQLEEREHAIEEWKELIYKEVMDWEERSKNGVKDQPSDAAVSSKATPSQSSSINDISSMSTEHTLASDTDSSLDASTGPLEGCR

[9] = molecular target: T2, MAP kinase p38 (Homo sapiens); assay: Activation of p38MAPK in mouse RAW264.7 cells assessed as phosphorylation at Thr180/Tyr182 at 50 uM after 30 mins to 4 hrs by Western blotting analysis; format: cell-based; conditions: TDE = time-dependent effect; outline: as §3
[10] = molecular target: Mitogen-activated protein kinase 1 (Mus musculus) (UniProt P63085); assay: Activation of ERK2 in mouse RAW264.7 cells assessed as phosphorylation at Thr185/Tyr187 at 50 uM after 30 mins by Western blotting analysis; format: cell-based
Chain of Mitogen-activated protein kinase 1 (Mus musculus) (P63085 whole entry): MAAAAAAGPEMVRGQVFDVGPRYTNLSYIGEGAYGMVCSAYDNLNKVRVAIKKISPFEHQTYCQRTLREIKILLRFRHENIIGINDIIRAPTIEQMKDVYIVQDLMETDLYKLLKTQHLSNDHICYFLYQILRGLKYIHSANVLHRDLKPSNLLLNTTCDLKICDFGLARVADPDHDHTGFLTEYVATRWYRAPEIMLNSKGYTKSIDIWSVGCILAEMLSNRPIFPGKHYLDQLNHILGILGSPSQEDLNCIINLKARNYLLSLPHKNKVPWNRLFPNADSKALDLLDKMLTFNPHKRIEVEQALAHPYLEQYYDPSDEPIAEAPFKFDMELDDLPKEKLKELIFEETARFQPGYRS
Outline: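 RAW264.7 cells (passage 5-25) seeded at 1 × 10⁵ cells/cm², serum-starved overnight, then exposed in serum-free medium for 30 min to 3 h; 0.1% DMSO vehicle; 75 ng/mL EGF for 30 min as positive control. Whole-cell lysates (20 μg/lane) on 10% SDS-PAGE, blotted for phospho-ERK1 (Thr202/Tyr204), phospho-ERK2 (Thr185/Tyr187) and total ERK1/2, chemiluminescent detection.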

[11] = molecular target: T1, Nuclear factor erythroid 2-related factor 2 (Mus musculus); assay: Activation of Nrf2 in mouse RAW264.7 cells assessed as cytosolic accumulation at 50 uM after 2 hrs by Western blotting analysis; format: cell-based
Outline: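 Serum-starved RAW264.7 cells treated 30 min to 3 h (10-50 μM for 3 h, or 50 μM time course); 0.1% DMSO control, 50 μM quercetin positive control. Cytosolic fraction from hypotonic HEPES pH 7.9 buffer with 0.1% NP-40; nuclear fraction by 420 mM NaCl extraction. 30 μg/lane blotted for Nrf2 and actin; Nrf2/actin densitometry, mean of three experiments.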

[12] = molecular target: T1, Nuclear factor erythroid 2-related factor 2 (Mus musculus); assay: Activation of Nrf2 in mouse RAW264.7 cells assessed as upregulation of HO1 protein expression at 50 uM after 6 hrs by Western blotting analysis; format: cell-based; outline: as §1
[13] = Drug metabolism in culture medium assessed as 7-O-galloylquercetin level; format: physicochemical
Outline: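 Compound incubated in culture medium without cells. Medium aliquots diluted 1:1 in methanol with 5% acetic acid, centrifuged, and analysed by phenyl-column UPLC with negative-mode ESI-QqTOF MS.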

RAW264.7 = assay: Induction of ROS generation in mouse RAW264.7 cells at 25 uM after 2 hrs by flow cytometric analysis; format: functional
Outline: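 Serum-starved RAW264.7 cells treated 2 h at 10-50 μM; 100 μM TBHP for 30 min as positive control. Medium replaced, cells loaded with 10 μM carboxy-H₂DCFDA for 15 min at 37 °C. Flow cytometry (488 nm excitation, 525 nm emission, 10,000 events) gave percentage of cells with raised ROS; mean ± SD of three experiments.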

fold change (FC) [1]: 1.1
fold change (FC) [2]: 2.5
fold change (FC) [3]: 1.6
fold change (FC) [4]: 1.1
Activity [5]: 90%
Activity [6]: Active
Activity [7]: Active
Activity [8]: tde
Activity [9]: tde
Activity [10]: Active
Activity [11]: Active
fold change (FC) [12]: 2.3
Drug metabolism [13]: Not Active
SMILES: O=C(Oc1cc(O)c2c(c1)O[C@H](c1ccc(O)c(O)c1)[C@@H](O)C2=O)c1cc(O)c(O)c(O)c1
Activity (RAW264.7): 19%
